From PubChem BioAssay
The list is not random: actives were taken first. Their share in the collection is about 4.5%.
TAAR1 ag – human TAAR1 agonists, primary screen, Fluo-8 calcium fluorescence, CHO RD-HGA16 cells | vehicle wells 0%, saturating PEA agonist 100% | activation, % at 3 µM | 360,000 compounds, 0.99% hits | AID 624467, 2012;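 active means activation above the mean activation of all test compounds in the run plus 3 SD, cut at about 38% in these data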
Target sequence (Q96RJ0 whole entry, looked up): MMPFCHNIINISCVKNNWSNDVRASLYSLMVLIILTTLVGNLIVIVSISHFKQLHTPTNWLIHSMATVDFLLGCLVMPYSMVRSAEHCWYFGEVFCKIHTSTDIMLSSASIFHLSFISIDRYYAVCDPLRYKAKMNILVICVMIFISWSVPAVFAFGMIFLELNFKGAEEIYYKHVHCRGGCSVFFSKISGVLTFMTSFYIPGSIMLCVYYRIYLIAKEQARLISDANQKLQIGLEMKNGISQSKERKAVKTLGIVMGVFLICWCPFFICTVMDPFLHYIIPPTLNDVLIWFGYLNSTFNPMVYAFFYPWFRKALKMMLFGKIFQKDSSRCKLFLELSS
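Test system: RD-HGA16 (CHO) cells co-expressing Gα16 and hTAAR1; dosing: one-point dosing at 3 µM (nominal); timing: 17-24 h seeding, 75 min 37 °C dye, 30 min RT; signal: kinetic Fluo-8 calcium fluorescence; read-out basis: % activation relative to PEA EC100 response; controls: DMSO and PEA EC100; replicates: n 1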
OX1R antag-1 – antagonists of human orexin 1 receptor (OX1R). OX1R-expressing cells, FRET antagonist read-out. inhibition, % at 6.6 µM. 330,000 compounds, 1.8% hits. AID 485270, 2010; in the data active means inhibition mostly above about 38%, no sharp cut-off; inactive means mostly below about 40%;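 further: 0% = agonist challenge alone and 100% = reference antagonist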
TAAR1 antagonist – human TAAR1 antagonists, primary screen, Fluo-8 calcium fluorescence, CHO RD-HGA16 cells | inhibition, % at 3 µM | antagonist | AID 624466, 2012 | 360,000 compounds, 1.5% hits;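 active means inhibition above a per-plate cutoff, the mean inhibition of test compounds on that plate plus 3 SD, cut at about 49% in these data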;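 further: 0% = DMSO plus EC80 beta-PEA response and 100% = DMSO alone without agonist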
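Assay system: RD-HGA16 CHO cells with stable hTAAR1 and Gα16 / Reagent: EC80 β-phenethylamine stimulus / Doses: 3 µM, single point / Timing: dye loading 75 min at 37 °C, then 30 min room temperature / Measured by: Fluo-8 intracellular calcium dye fluorescence, real-time kinetic reads / Controls: vehicle wells and EC80 agonist wells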
GPR7 antagonist – GPR7 receptor antagonists, primary screen, cell-based, fluorescence, single concentration; Neuropeptides B/W receptor type 1 (Homo sapiens), P48145; GPR7-expressing cells, fluorescence antagonist assay; inhibition, % at 4.4 µM; 290,000 compounds, 1.1% hits; AID 1861, 2009; in the data active means inhibition above about 16%, passing the limit was not always enough;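 further: cells stimulated with the agonist NPW; 0% = agonist with vehicle and 100% = vehicle without agonist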
Target sequence (P48145 whole entry, looked up): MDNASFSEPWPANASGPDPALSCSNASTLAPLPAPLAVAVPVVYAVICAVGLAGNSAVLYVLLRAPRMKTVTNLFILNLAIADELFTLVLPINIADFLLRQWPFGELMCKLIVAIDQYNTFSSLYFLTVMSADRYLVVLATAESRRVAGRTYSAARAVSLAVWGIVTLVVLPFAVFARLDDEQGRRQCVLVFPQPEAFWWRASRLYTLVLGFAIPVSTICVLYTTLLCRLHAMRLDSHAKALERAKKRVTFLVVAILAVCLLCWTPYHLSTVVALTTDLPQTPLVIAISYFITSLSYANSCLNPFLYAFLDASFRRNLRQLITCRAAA
OX1R antag-2 – OX1R (HCRTR1) antagonists, primary screen, fluorescence, CHO/OX1R cells, Fluo-8 calcium, orexin A; inhibition, % at 5 µM; AID 434989, 2010; 330,000 compounds, 0.43% hits; Fluo-8 calcium fluorescence; Orexin/Hypocretin receptor type 1 (Homo sapiens), O43613;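 active means inhibition above its plate's threshold, mean inhibition of all tested compounds on the plate plus 3 SD, cut at about 37% in these data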;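 further: 0% = orexin A challenge wells and 100% = SB-334867-A antagonist wells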
CHO parental Ca – ATP-evoked calcium signal inhibitors, parental CHO, primary screen, counter-screen for OX1R antagonist project, cell-based, fluorescence, Fluo-8 calcium dye; parental CHO-K1, ATP-induced calcium, Fluo-8 fluorescence; inhibition, % at 5.6 µM; 330,000 compounds, 0.63% hits; AID 463079, 2010;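 active means inhibition above that plate's mean sample inhibition plus 3 SD, cut at about 26% in these data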;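 further: 0% = ATP-challenged DMSO wells and 100% = DMSO wells without ATP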
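Assay system: untransfected parental CHO cell line. Also added: ATP agonist challenge. Dosing: one dose, 5.6 µM nominal. Measured by: Fluo-8 fluorescence. Read-out: % inhibition. Benchmarks: ATP wells versus no-ATP DMSO wells. Repeats: no replicates.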
Starred values were filed as active, the others as inactive; · = no result given.

SMILES | TAAR1 ag | OX1R antag-1 | TAAR1 antagonist | GPR7 antagonist | OX1R antag-2 | CHO parental Ca
CN(C)c1ccc(-c2csc(C(O)c3cccc(Cl)c3)n2)cc1 (stereo not drawn) | 52* | · | 73* | · | · | ·
CCN=C1S/C(=C/c2ccc(-c3ccc(F)cc3)o2)C(=O)N1CC | -1 | 6 | -7 | -16 | -31 | -23
O=C(Nc1ccc2ccccc2n1)c1ccccc1Br | -4 | 42* | -23 | 3 | -3 | -18
Cc1ccc(/C=N/N(C)S(=O)(=O)c2ccc(C)cc2)cc1 | 10 | 10 | -8 | -16 | -17 | 51*
COc1ccccc1/C=C/CN1CCCC(CO)(Cc2cccc(Cl)c2)C1 (stereo not drawn) | 3 | 69* | -12 | -4 | 61* | 34*
O=C(NC[C@@H]1CCCO1)c1cccc2c1C(=O)c1ccc(Cl)cc1S2(=O)=O | 7 | 45* | 26 | · | -12 | -12
O=C1c2sc3nc4ccccc4n3c2C(=O)N1c1ccccc1Cl | 10 | 64* | 15 | 1 | -25 | -29
CCC1(CC)NC(=O)N(CC(=O)OCC(=O)Nc2ccccc2OC(F)F)C1=O | 1 | 5 | 9 | · | -8 | 2
N=c1n(CC(=O)c2ccc(Br)cc2)c2ccccc2n1Cc1ccccc1 | 38* | 10 | -4 | · | -26 | 3
O=C(NCc1cccnc1)[C@@H]1CC=C[C@@H]2CCN(Cc3ccc(Cl)c(Cl)c3)C(=O)[C@@H]21 | 2 | 28 | 13 | · | -19 | -16
O=C(c1ccc(CS(=O)Cc2ccc(Cl)cc2)o1)N1CCN(c2ccccn2)CC1 (stereo not drawn) | 10 | 16 | 5 | -4 | -34 | -18
O=C(Nc1cccc(S(=O)(=O)N2CCOCC2)c1)c1ccc2c(=O)n3c(nc2c1)CCCCC3 | 16 | 14 | 51* | 1 | -25 | -25
Cc1cc(Nc2ccc(Cl)c(C(F)(F)F)c2)cc(=O)n1-c1ccc(Cl)c(C(F)(F)F)c1 | -1 | · | 5 | · | · | ·
N#CC(C#N)=C(Nc1ccc(F)cc1)SCc1cccc(Br)c1 | 6 | 56 | 30 | 1 | 36 | 70*
O=C(c1ccc(Cl)c([N+](=O)[O-])c1)N1CCN(c2ccccn2)CC1 | 1 | 39 | 6 | -9 | -25 | -22
Cc1ccc([C@H]2C(C(=O)O)=CC[C@@H](c3ccc(C)cc3)N2S(=O)(=O)c2ccc(C)cc2)cc1 | 1 | 41* | -5 | · | -1 | -34
Cn1nc(-c2ccc(NCCO)c([N+](=O)[O-])c2)c2ccccc2c1=O | -2 | 87 | 8 | -10 | -10 | -15
CCOC(=O)NNc1ccc2nonc2c1[N+](=O)[O-] | · | 35* | · | -7 | -14 | -13
C=CCn1c(=N)n(CC(=O)c2cccc([N+](=O)[O-])c2)c2ccccc21 | 1 | 39* | -4 | 0 | -21 | -6
C[C@@H](C(=O)Nc1ccc2ccccc2c1)[C@H]1C[C@]1(C)[C@H](NC(=O)c1cnccn1)c1ccccc1 | 8 | 69* | 18 | 0 | 27 | -28
O=C(Nc1ccc(N2CCCC(O)C2)cc1)c1snc2c(=O)[nH]cnc12 (stereo not drawn) | 4 | 40* | -6 | -8 | -5 | 0
O=C1NC(=S)S/C1=C\C=C\c1ccc([N+](=O)[O-])o1 | 58* | · | 72* | 5 | · | ·
Cc1ccccc1S(=O)(=O)N1CCCc2nc(-c3ccccc3)ccc21 | -2 | · | 22 | · | · | ·
COC(=O)C1=C(C)N(CCc2ccc(OC)cc2)C(=O)C1 | 16 | 6 | 52* | 17 | -18 | -19
C[C@@H]1CN([C@@H](C)CO)C(=O)CCCn2nncc2CO[C@H]1CN(C)Cc1cccc2c1OCCCO2 | 0 | · | -11 | · | · | ·
SMILES | TAAR1 ag | OX1R antag-1 | TAAR1 antagonist | GPR7 antagonist | OX1R antag-2 | CHO parental Ca
O=C(O)c1cc(S(=O)(=O)N2CC3CC3C2C(=O)O)c(Cl)cc1Cl (stereo not drawn) | 0 | 0 | -7 | -12 | 5 | -10
Cn1nnnc1Sc1ncnc2scc(-c3ccc([N+](=O)[O-])cc3)c12 | 4 | 39* | 22 | · | 1 | -8
COCCN1C(=O)CSCC1(C)C(=O)Nc1c(C)cccc1C (stereo not drawn) | 1 | · | -12 | · | · | ·
COc1ccc(/C=C/C(=O)NC(=S)NCC2CCCO2)cc1 (stereo not drawn) | 4 | 21 | 11 | -18 | -36 | -18
CC(=O)Nc1cc(-c2ccccc2)cn2c(-c3ccc(F)cc3)cnc12 | 6 | · | 49* | · | · | ·
COc1ccc(CN2C(=O)c3ccccc3C2C(=O)NCCc2ccccc2)c(OC)c1 (stereo not drawn) | 1 | 14 | -5 | -7 | -32 | -14
O=C(O)c1ccc(N/N=C/c2ccc(OC(=O)c3ccccc3Cl)cc2)cc1 | 10 | 17 | 58* | -1 | 0 | 10
CC(C)(C)c1cccc(N/C(=C\C(=O)c2ccccc2)c2ccccc2)c1 | 0 | · | -18 | · | · | ·
CC(=O)N1CCc2cc(S(=O)(=O)NCCC3=CCCCC3)ccc21 | 13 | 42 | 22 | 1 | 38 | 38*
Cc1ccc2[nH]c(O)c(N=NC(=O)c3ccc(NS(=O)(=O)c4cccs4)cc3)c2c1 | 0 | 19 | 10 | -6 | -7 | -4
COc1ccc(-n2c(C)cc(C(=O)COC(=O)c3ccc(O)cc3O)c2C)cc1 | -1 | 18 | 26 | · | 45* | 33*
Cc1nc2n[nH]c(N)c2nc1C | 1 | · | -8 | · | · | ·
COc1ccc(CCNC(=O)CSc2ccc(-c3cccs3)nn2)cc1 | 1 | 41* | -12 | -2 | 0 | -12
COC(=O)c1cc2c(c3c4cc(F)ccc4n(S(=O)(=O)c4ccccc4)c13)C(=O)N(Cc1ccco1)C2 | 1 | · | -8 | · | · | ·
CCNC(=O)C(=O)NCC1CCCN1S(=O)(=O)c1cccs1 (stereo not drawn) | 0 | 7 | 10 | · | -12 | -5
COc1cccc(C(=O)N2CCN(Cc3ccccc3Br)CC2)c1 | -2 | 1 | -23 | 11 | -30 | 2
Cc1nn(-c2ccccc2)c2nc(C(F)(F)F)[nH]c(=O)c12 | 0 | 9 | 3 | -1 | -13 | -9
CCCCC(C(=O)NC(C)(C)C)N(Cc1ccccc1Cl)C(=O)c1snc(C(N)=O)c1N (stereo not drawn) | 14 | · | 15 | -22 | · | ·
CCCCOc1cccc(C2/C(=C(\O)c3ccc4c(c3)OCCO4)C(=O)C(=O)N2CCN2CCOCC2)c1 (stereo not drawn) | 1 | -4 | -11 | -8 | -4 | -28
CCOC(=O)C1=CCN(S(=O)(=O)c2ccccc2Cl)C1c1ccc(Cl)cc1 (stereo not drawn) | 4 | · | 19 | · | · | ·
